Data from ChEMBL document CHEMBL1158526, “Labeled 3-aryl-4-indolylmaleimide derivatives and their potential as angiogenic PET biomarkers” (Bioorg Med Chem, 2010).

Legend:
[1] = target: Receptor tyrosine-protein kinase erbB-2 (Homo sapiens, UniProt P04626); test: Inhibition of ERBB2 after 80 mins by radiometric protein kinase assay
In short: (§1)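 The substrate was Poly(Glu,Tyr)4:1. 12 concentrations were run in triplicate with 1% final DMSO, at 30 °C for 80 min. Reactions were stopped with 2% H₃PO₄, washed with 0.9% NaCl, and ³³P incorporation was read by scintillation counting.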

[2] = target: Insulin-like growth factor 1 receptor (Homo sapiens, UniProt P08069); test: Inhibition of IGF1R after 80 mins by radiometric protein kinase assay
Insulin-like growth factor 1 receptor, sequence (P08069 31-736 limits assumed): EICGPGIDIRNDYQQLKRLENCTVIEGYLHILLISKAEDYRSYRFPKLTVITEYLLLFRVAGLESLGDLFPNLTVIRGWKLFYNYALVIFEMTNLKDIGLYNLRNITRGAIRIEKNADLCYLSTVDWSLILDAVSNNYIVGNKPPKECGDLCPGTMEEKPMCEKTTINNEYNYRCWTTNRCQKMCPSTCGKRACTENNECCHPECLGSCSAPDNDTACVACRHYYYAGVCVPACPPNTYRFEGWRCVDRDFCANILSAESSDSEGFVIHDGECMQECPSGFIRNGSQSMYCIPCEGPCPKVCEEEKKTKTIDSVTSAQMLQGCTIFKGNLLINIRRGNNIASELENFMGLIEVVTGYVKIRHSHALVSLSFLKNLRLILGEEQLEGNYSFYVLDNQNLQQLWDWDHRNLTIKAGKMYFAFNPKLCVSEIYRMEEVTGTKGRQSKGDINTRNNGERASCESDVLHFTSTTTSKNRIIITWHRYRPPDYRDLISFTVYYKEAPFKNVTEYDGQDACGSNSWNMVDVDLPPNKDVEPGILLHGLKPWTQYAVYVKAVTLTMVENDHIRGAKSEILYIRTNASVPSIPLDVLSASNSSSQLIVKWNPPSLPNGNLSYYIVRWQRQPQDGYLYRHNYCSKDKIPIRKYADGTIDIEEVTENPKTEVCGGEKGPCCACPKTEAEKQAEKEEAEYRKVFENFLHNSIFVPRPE
Insulin-like growth factor 1 receptor, sequence (P08069 741-1367 limits assumed): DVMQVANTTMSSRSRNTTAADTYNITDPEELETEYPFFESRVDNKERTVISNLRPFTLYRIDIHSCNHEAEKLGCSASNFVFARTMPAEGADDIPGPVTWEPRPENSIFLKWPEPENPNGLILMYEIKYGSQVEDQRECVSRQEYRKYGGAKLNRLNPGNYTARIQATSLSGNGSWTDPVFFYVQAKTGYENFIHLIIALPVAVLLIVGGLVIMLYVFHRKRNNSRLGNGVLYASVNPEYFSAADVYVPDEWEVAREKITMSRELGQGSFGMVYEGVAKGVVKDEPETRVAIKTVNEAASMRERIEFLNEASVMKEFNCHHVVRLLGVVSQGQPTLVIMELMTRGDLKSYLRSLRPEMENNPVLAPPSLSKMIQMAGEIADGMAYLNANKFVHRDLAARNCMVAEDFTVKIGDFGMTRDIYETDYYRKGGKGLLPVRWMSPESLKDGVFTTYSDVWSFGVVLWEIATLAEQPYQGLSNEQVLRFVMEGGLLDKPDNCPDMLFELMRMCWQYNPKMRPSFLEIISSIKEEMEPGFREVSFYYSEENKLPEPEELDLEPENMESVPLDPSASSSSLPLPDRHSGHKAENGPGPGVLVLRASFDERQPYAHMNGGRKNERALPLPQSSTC
In short: (§2)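 Radiometric [γ-33P]-ATP kinase assay with poly(Glu,Tyr) 4:1 substrate. Reaction run 80 min at 30 °C, stopped with 2% H3PO4 and washed with 0.9% NaCl. 33Pi incorporation counted by microplate scintillation. IC50 from 12 concentrations tested in triplicate, with Z'-factor used as plate control.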

[3] = target: Mast/stem cell growth factor receptor Kit (Homo sapiens, UniProt P10721); test: Inhibition of KIT after 80 mins by radiometric protein kinase assay; in short: as §1
Mast/stem cell growth factor receptor Kit, sequence (P10721 whole entry): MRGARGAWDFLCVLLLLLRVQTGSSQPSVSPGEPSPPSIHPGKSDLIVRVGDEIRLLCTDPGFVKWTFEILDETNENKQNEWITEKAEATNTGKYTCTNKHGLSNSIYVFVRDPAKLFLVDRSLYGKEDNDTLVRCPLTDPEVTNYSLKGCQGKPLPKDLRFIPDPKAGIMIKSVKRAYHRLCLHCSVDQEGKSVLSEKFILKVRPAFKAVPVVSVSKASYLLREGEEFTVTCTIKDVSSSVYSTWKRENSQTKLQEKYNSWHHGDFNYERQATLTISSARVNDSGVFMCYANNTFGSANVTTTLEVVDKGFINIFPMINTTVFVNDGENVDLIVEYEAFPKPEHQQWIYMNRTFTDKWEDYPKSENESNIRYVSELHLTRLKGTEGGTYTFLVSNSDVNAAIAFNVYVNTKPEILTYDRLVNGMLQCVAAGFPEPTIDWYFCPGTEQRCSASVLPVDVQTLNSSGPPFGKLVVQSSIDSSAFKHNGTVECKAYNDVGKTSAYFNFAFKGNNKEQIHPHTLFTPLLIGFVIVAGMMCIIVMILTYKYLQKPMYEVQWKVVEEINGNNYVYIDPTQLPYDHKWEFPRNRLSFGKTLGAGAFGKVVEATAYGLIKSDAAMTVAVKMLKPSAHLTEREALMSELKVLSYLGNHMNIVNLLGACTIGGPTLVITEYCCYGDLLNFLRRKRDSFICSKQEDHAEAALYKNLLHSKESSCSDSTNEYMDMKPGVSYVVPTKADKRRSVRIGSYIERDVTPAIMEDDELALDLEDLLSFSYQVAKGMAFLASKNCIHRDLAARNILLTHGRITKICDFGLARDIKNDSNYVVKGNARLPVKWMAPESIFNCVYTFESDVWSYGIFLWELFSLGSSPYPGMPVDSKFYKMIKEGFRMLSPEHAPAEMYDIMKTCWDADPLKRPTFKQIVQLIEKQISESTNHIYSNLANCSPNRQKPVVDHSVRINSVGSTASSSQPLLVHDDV

[4] = target: Platelet-derived growth factor receptor alpha (Homo sapiens, UniProt P16234); test: Inhibition of PDGFRalpha after 80 mins by radiometric protein kinase assay
In short: (§3)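 Radiometric [γ-33P]-ATP kinase assay with poly(Ala,Glu,Lys,Tyr) 6:2:5:1 substrate. Incubated 30 °C for 80 min, then stopped with 2% H3PO4 and washed with 0.9% NaCl. 33Pi incorporation read by scintillation counting. IC50 from 12 concentrations in triplicate; plate quality checked by Z'-factor.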

[5] = target: Platelet-derived growth factor receptor beta (Homo sapiens, UniProt P09619); test: Inhibition of PDGFRbeta after 80 mins by radiometric protein kinase assay
Platelet-derived growth factor receptor beta, sequence (P09619 whole entry): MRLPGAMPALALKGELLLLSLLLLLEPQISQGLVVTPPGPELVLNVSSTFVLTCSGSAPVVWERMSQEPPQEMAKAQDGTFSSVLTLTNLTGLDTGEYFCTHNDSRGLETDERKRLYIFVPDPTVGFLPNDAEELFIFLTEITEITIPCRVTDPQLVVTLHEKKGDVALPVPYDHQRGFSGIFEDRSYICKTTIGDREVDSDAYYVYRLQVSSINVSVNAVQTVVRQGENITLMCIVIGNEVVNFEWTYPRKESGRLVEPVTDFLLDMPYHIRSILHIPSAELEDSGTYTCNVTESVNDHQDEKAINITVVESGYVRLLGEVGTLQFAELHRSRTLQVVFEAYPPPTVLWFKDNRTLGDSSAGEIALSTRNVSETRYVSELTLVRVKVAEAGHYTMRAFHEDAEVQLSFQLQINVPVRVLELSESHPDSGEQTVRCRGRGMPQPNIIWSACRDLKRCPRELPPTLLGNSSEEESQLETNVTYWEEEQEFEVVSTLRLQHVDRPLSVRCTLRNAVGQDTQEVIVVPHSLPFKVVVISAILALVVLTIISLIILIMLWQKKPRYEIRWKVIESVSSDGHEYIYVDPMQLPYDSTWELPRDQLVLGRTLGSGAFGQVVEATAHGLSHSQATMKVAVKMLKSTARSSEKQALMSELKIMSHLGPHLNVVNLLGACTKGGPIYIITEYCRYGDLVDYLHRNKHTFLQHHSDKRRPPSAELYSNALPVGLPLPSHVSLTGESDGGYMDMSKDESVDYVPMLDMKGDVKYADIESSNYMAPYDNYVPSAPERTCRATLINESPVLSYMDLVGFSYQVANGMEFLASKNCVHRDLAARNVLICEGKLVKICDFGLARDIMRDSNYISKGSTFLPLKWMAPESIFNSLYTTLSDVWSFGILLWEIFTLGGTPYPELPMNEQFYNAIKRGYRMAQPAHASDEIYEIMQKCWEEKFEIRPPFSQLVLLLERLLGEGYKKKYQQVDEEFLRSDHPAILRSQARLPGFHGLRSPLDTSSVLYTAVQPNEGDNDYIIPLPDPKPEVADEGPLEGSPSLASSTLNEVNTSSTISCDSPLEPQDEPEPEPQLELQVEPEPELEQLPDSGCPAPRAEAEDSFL

Angiopoietin-1 receptor = Angiopoietin-1 receptor (Homo sapiens, UniProt Q02763); test: Inhibition of TIE2 after 80 mins by radiometric protein kinase assay; in short: as §3
[6] = target: Vascular endothelial growth factor receptor 1 (Homo sapiens, UniProt P17948); test: Inhibition of VEGFR1 after 80 mins by radiometric protein kinase assay; in short: as §2
[7] = target: Vascular endothelial growth factor receptor 2 (Homo sapiens, UniProt P35968); test: Inhibition of VEGFR2 after 80 mins by radiometric protein kinase assay; in short: as §2
Vascular endothelial growth factor receptor 2, sequence (P35968 whole entry): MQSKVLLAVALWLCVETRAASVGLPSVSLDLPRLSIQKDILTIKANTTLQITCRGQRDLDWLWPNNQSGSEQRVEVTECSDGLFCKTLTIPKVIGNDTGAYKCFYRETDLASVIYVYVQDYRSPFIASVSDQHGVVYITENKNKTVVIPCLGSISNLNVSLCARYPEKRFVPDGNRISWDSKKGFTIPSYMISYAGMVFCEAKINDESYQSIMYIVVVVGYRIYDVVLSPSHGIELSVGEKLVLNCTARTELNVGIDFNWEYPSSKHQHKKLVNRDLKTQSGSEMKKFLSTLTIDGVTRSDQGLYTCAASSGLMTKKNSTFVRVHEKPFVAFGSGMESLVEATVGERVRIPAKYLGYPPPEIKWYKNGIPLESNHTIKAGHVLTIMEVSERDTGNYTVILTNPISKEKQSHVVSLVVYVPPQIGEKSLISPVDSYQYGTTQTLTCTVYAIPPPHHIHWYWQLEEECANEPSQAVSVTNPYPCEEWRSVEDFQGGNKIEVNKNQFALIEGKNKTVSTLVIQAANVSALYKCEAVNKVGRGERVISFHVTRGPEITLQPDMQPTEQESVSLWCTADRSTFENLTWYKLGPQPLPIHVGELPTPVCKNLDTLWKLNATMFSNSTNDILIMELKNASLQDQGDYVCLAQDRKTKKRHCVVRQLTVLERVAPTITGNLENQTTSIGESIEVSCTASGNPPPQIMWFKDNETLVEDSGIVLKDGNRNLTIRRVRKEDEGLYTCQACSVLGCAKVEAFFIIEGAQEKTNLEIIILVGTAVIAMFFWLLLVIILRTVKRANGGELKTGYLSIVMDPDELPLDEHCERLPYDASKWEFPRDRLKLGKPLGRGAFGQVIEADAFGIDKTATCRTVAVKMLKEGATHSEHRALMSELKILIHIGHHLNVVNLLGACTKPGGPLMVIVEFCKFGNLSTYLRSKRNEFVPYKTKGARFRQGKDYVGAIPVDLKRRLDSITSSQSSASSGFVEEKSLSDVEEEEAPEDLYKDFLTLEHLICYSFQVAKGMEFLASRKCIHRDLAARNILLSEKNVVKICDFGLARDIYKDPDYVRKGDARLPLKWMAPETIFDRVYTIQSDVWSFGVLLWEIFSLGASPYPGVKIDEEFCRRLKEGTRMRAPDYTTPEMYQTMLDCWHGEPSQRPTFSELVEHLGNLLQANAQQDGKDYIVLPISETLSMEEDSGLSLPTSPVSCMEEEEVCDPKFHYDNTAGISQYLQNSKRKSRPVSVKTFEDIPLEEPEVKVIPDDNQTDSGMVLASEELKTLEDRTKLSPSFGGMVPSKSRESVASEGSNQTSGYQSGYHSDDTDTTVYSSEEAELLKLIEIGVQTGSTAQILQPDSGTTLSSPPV

[8] = target: Vascular endothelial growth factor receptor 3 (Homo sapiens, UniProt P35916); test: Inhibition of VEGFR3 after 80 mins by radiometric protein kinase assay; in short: as §2
[9] = Octanol-phosphate buffered saline partition coefficient, log D at pH 7.4; assay type: physicochemical
In short: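 About 200 µCi of the [¹¹C] tracer was taken up in 5 mL n-octanol and mixed with 1 mL phosphate buffer (pH 7.4, 100 mM), a 5:1 octanol:buffer ratio. The mixture was vortexed for 2 min, the phases were separated, and each phase was measured for radioactivity.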

Blood [10] = test: Metabolic stability in human blood assessed as residual radioactivity at 300 uCi after 30 mins by RP-HPLC; assay type: ADME, tissue-based; settings: 0.5 h
In short: (§4)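 Fresh human EDTA blood, 1 mL aliquots, was preincubated at 37 °C for 15 min. About 300 µCi of the [¹¹C] tracer was added and samples were held for 0, 30 or 60 min. Samples were centrifuged, and the plasma was extracted with cold THF/ACN (30:70) and centrifuged again. The extract was analysed by RP-HPLC and by RP-TLC (40:60 H₂O:ACN) with phosphor imaging; n = 3.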

Blood [11] = test: Metabolic stability in human blood assessed as residual radioactivity at 300 uCi after 60 mins by RP-HPLC; assay type: ADME, tissue-based; settings: 1 h; in short: as §4
Blood [12] = test: Biodistribution in blood of nude mouse bearing human U87MG tumor at 197 +/- 16 uCi, iv after 30 mins; assay type: ADME, organism-based; settings: in vivo, 0.5 h
In short: (§5)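 Male nude Hsd-Athymic Nude-nu mice (10–12 weeks) with subcutaneous 293/KDR tumors (1.5–2 × 10⁶ cells, 7–21 days) or U87MG.wt EGFR tumors (1.5–4 × 10⁶ cells with 20% Matrigel, 4–20 days). The [¹¹C] tracer was given via the lateral tail vein in 10% ethanol/saline (1.1 ± 0.3 Ci/µmol; 225 ± 11 µL). At 30 or 60 min, blood was drawn from the orbital sinus and organs were excised, weighed and gamma-counted; results are %ID/g, n = 10–12.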

Blood [13] = test: Biodistribution in blood of nude mouse bearing human U87MG tumor at 197 +/- 16 uCi, iv after 60 mins; assay type: ADME, organism-based; settings: in vivo, 1 h; in short: as §5
[14] = Biodistribution in tumor of nude mouse bearing human U87MG tumor at 197 +/- 16 uCi, iv after 30 mins; assay type: ADME, organism-based, Neoplasm; settings: in vivo, 0.5 h; in short: as §5
[15] = Biodistribution in tumor of nude mouse bearing human U87MG tumor at 197 +/- 16 uCi, iv after 60 mins; assay type: ADME, organism-based, Neoplasm; settings: in vivo, 1 h; in short: as §5
Zone of skin [16] = test: Biodistribution in skin of nude mouse bearing human U87MG tumor at 197 +/- 16 uCi, iv after 30 mins; assay type: ADME, organism-based; settings: in vivo, 0.5 h; in short: as §5
Zone of skin [17] = test: Biodistribution in skin of nude mouse bearing human U87MG tumor at 197 +/- 16 uCi, iv after 60 mins; assay type: ADME, organism-based; settings: in vivo, 1 h; in short: as §5
Bone [18] = test: Biodistribution in bone of nude mouse bearing human U87MG tumor at 197 +/- 16 uCi, iv after 30 mins; assay type: ADME, organism-based, Bone element; settings: in vivo, 0.5 h; in short: as §5
Bone [19] = test: Biodistribution in bone of nude mouse bearing human U87MG tumor at 197 +/- 16 uCi, iv after 60 mins; assay type: ADME, organism-based, Bone element; settings: in vivo, 1 h; in short: as §5
Muscle tissue [20] = test: Biodistribution in muscle of nude mouse bearing human U87MG tumor at 197 +/- 16 uCi, iv after 30 mins; assay type: ADME, organism-based; settings: in vivo, 0.5 h; in short: as §5
Muscle tissue [21] = test: Biodistribution in muscle of nude mouse bearing human U87MG tumor at 197 +/- 16 uCi, iv after 60 mins; assay type: ADME, organism-based; settings: in vivo, 1 h; in short: as §5
Liver [22] = test: Biodistribution in liver of nude mouse bearing human U87MG tumor at 197 +/- 16 uCi, iv after 30 mins; assay type: ADME, organism-based; settings: in vivo, 0.5 h; in short: as §5
Liver [23] = test: Biodistribution in liver of nude mouse bearing human U87MG tumor at 197 +/- 16 uCi, iv after 60 mins; assay type: ADME, organism-based; settings: in vivo, 1 h; in short: as §5
Kidney [24] = test: Biodistribution in kidney of nude mouse bearing human U87MG tumor at 197 +/- 16 uCi, iv after 30 mins; assay type: ADME, organism-based; settings: in vivo, 0.5 h; in short: as §5
Kidney [25] = test: Biodistribution in kidney of nude mouse bearing human U87MG tumor at 197 +/- 16 uCi, iv after 60 mins; assay type: ADME, organism-based; settings: in vivo, 1 h; in short: as §5
Blood [26] = test: Biodistribution in blood of nude mouse bearing human 293/KDR tumor at 197 +/- 16 uCi, iv after 30 mins; assay type: ADME, organism-based; settings: in vivo, 0.5 h; in short: as §5
Blood [27] = test: Biodistribution in blood of nude mouse bearing human 293/KDR tumor at 197 +/- 16 uCi, iv after 60 mins; assay type: ADME, organism-based; settings: in vivo, 1 h; in short: as §5
[28] = Biodistribution in tumor of nude mouse bearing human 293/KDR tumor at 197 +/- 16 uCi, iv after 30 mins; assay type: ADME, organism-based, Neoplasm; settings: in vivo, 0.5 h; in short: as §5
[29] = Biodistribution in tumor of nude mouse bearing human 293/KDR tumor at 197 +/- 16 uCi, iv after 60 mins; assay type: ADME, organism-based, Neoplasm; settings: in vivo, 1 h; in short: as §5
Zone of skin [30] = test: Biodistribution in skin of nude mouse bearing human 293/KDR tumor at 197 +/- 16 uCi, iv after 30 mins; assay type: ADME, organism-based; settings: in vivo, 0.5 h; in short: as §5
Zone of skin [31] = test: Biodistribution in skin of nude mouse bearing human 293/KDR tumor at 197 +/- 16 uCi, iv after 60 mins; assay type: ADME, organism-based; settings: in vivo, 1 h; in short: as §5
Bone [32] = test: Biodistribution in bone of nude mouse bearing human 293/KDR tumor at 197 +/- 16 uCi, iv after 30 mins; assay type: ADME, organism-based, Bone element; settings: in vivo, 0.5 h; in short: as §5
Bone [33] = test: Biodistribution in bone of nude mouse bearing human 293/KDR tumor at 197 +/- 16 uCi, iv after 60 mins; assay type: ADME, organism-based, Bone element; settings: in vivo, 1 h; in short: as §5
Muscle tissue [34] = test: Biodistribution in muscle of nude mouse bearing human 293/KDR tumor at 197 +/- 16 uCi, iv after 30 mins; assay type: ADME, organism-based; settings: in vivo, 0.5 h; in short: as §5
Muscle tissue [35] = test: Biodistribution in muscle of nude mouse bearing human 293/KDR tumor at 197 +/- 16 uCi, iv after 60 mins; assay type: ADME, organism-based; settings: in vivo, 1 h; in short: as §5
Liver [36] = test: Biodistribution in liver of nude mouse bearing human 293/KDR tumor at 197 +/- 16 uCi, iv after 30 mins; assay type: ADME, organism-based; settings: in vivo, 0.5 h; in short: as §5
Liver [37] = test: Biodistribution in liver of nude mouse bearing human 293/KDR tumor at 197 +/- 16 uCi, iv after 60 mins; assay type: ADME, organism-based; settings: in vivo, 1 h; in short: as §5
Kidney [38] = test: Biodistribution in kidney of nude mouse bearing human 293/KDR tumor at 197 +/- 16 uCi, iv after 30 mins; assay type: ADME, organism-based; settings: in vivo, 0.5 h; in short: as §5
Kidney [39] = test: Biodistribution in kidney of nude mouse bearing human 293/KDR tumor at 197 +/- 16 uCi, iv after 60 mins; assay type: ADME, organism-based; settings: in vivo, 1 h; in short: as §5
[40] = Metabolic stability in mouse liver microsome assessed as intact compound at 2 to 3 mCi after 15 mins by RP-HPLC; assay type: ADME; settings: liver microsomes, read-out: Stability
In short: (§6)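 Tracer (2–3 mCi in 100 µL ethanol) was preincubated with 0.5 mg/mL mouse hepatic microsomes in PBS pH 7.4 at 37 °C for 5 min. Reactions were started with 0.25 mM NADPH and sampled at 0–60 min. Aliquots were loaded on a celite plug and eluted with ethanol, and intact tracer was measured by RP-HPLC.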

[41] = Metabolic stability in mouse liver microsome assessed as intact compound at 2 to 3 mCi after 30 mins by RP-HPLC; assay type: ADME; settings: liver microsomes, read-out: Stability; in short: as §6
[42] = Metabolic stability in mouse liver microsome assessed as intact compound at 2 to 3 mCi after 45 mins by RP-HPLC; assay type: ADME; settings: liver microsomes, read-out: Stability; in short: as §6

COc1cc(C2=C(c3c[nH]c4ccc(I)cc34)C(=O)NC2=O)cc(OC)c1OC
IC50 [1]: 15.2 µM | IC50 [2]: 3.2 µM | IC50 [3]: 3.33 µM | IC50 [4]: 1.31 µM | IC50 [5]: 0.858 µM | IC50 (Angiopoietin-1 receptor): 3.96 µM | IC50 [6]: 0.0694 µM | IC50 [7]: 0.0249 µM | IC50 [8]: 0.0295 µM

COc1cc(C2=C(c3c[nH]c4ccccc34)C(=O)NC2=O)cc(OC)c1O[11CH3]
logD [9]: 1.99 | Stability (Blood [10]): 61 % ID/g | Stability (Blood [11]): 62 % ID/g | Stability (Blood [12]): 0.38 % ID/g | Stability (Blood [13]): 0.29 % ID/g | Stability [14]: 0.33 % ID/g | Stability [15]: 0.17 % ID/g | Stability (Zone of skin [16]): 0.41 % ID/g | Stability (Zone of skin [17]): 0.21 % ID/g | Stability (Bone [18]): 0.19 % ID/g | Stability (Bone [19]): 0.11 % ID/g | Stability (Muscle tissue [20]): 0.17 % ID/g | Stability (Muscle tissue [21]): 0.09 % ID/g | Stability (Liver [22]): 2.64 % ID/g | Stability (Liver [23]): 1.68 % ID/g | Stability (Kidney [24]): 2.24 % ID/g | Stability (Kidney [25]): 0.79 % ID/g | Stability (Blood [26]): 0.36 % ID/g | Stability (Blood [27]): 0.19 % ID/g | Stability [28]: 0.3 % ID/g | Stability [29]: 0.14 % ID/g | Stability (Zone of skin [30]): 0.38 % ID/g | Stability (Zone of skin [31]): 0.14 % ID/g | Stability (Bone [32]): 0.15 % ID/g | Stability (Bone [33]): 0.09 % ID/g | Stability (Muscle tissue [34]): 0.2 % ID/g | Stability (Muscle tissue [35]): 0.08 % ID/g | Stability (Liver [36]): 2.89 % ID/g | Stability (Liver [37]): 2.95 % ID/g | Stability (Kidney [38]): 2.29 % ID/g | Stability (Kidney [39]): 0.8 % ID/g | remaining at 0.25 h [40]: 40% | remaining at 0.5 h [41]: 25% | remaining at 0.75 h [42]: 16%
